The text below walks through data of ChEMBL document CHEMBL5678818, “Discovery of potent SOS1 inhibitors that block RAS activation via disruption of the RAS-SOS1 interaction” (Proc Natl Acad Sci U S A, 2019).

Experiment [1] has as its system Tyrosine-protein kinase ABL1 (Homo sapiens), P00519 [H396P]. The experiment is described as follows: Inhibition of phosphorylated ABL1 H396P mutant (unknown origin) assessed as residual activity at 1000 nM by KINOMEscan analysis relative to control.
In experiment [2] the target is RAC-gamma serine/threonine-protein kinase (Homo sapiens) (UniProt Q9Y243). The experiment is described as follows: Inhibition of AKT3 (unknown origin) assessed as residual activity at 1000 nM by KINOMEscan analysis relative to control.
Experiment [3] has as its target Calcium/calmodulin-dependent protein kinase type II subunit alpha (Homo sapiens) (UniProt Q9UQM7). The experiment is described as follows: Inhibition of CAMK2A (unknown origin) assessed as residual activity at 1000 nM by KINOMEscan analysis relative to control.
In experiment [4] the test system is Epidermal growth factor receptor (Homo sapiens), P00533 [L861Q]. The experiment is described as follows: Inhibition of EGFR L861Q mutant (unknown origin) assessed as residual activity at 1000 nM by KINOMEscan analysis relative to control.
The subject of experiment [5] is Mast/stem cell growth factor receptor Kit (Homo sapiens), P10721 [D816V]. The experiment is described as follows: Inhibition of KIT D816V mutant (unknown origin) assessed as residual activity at 1000 nM by KINOMEscan analysis relative to control.
Experiment [6] deals with Mitogen-activated protein kinase kinase kinase kinase 5 (Homo sapiens) (UniProt Q9Y4K4). The experiment is described as follows: Inhibition of MAP4K5 (unknown origin) assessed as residual activity at 1000 nM by KINOMEscan analysis relative to control.
The target in experiment [7] is Serine/threonine-protein kinase mTOR (Homo sapiens) (UniProt P42345). The experiment is described as follows: Inhibition of MTOR (unknown origin) assessed as residual activity at 1000 nM by KINOMEscan analysis relative to control.
The target in experiment [8] is T1, Myosin light chain kinase family member 4 (Homo sapiens) (UniProt Q86YV6).
T1 sequence (whole entry): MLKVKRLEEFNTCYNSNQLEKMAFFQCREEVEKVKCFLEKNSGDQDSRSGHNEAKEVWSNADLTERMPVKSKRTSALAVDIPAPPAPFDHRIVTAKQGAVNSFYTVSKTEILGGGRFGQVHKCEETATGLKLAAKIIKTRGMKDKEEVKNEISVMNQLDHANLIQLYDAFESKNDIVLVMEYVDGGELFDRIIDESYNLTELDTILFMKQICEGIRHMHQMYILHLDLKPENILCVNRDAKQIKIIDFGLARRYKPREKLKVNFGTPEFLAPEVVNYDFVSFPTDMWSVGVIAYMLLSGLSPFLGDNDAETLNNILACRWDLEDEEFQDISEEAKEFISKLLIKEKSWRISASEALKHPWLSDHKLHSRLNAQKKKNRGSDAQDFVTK
The experiment is described as follows: Inhibition of MYLK4 (unknown origin) assessed as residual activity at 1000 nM by KINOMEscan analysis relative to control.

In experiment [9] the target is Serine/threonine-protein kinase Nek4 (Homo sapiens) (UniProt P51957). The experiment is described as follows: Inhibition of NEK4 (unknown origin) assessed as residual activity at 1000 nM by KINOMEscan analysis relative to control.
Experiment [10] addresses Mitogen-activated protein kinase 11 (Homo sapiens) (UniProt Q15759). The experiment is described as follows: Inhibition of p38-beta (unknown origin) assessed as residual activity at 1000 nM by KINOMEscan analysis relative to control.
Experiment [11] addresses Protein-tyrosine kinase 2-beta (Homo sapiens) (UniProt Q14289). The experiment is described as follows: Inhibition of PYK2 (unknown origin) assessed as residual activity at 1000 nM by KINOMEscan analysis relative to control.
For experiment [12], the target named is T2, Receptor-interacting serine/threonine-protein kinase 1 (Homo sapiens) (UniProt Q13546).
T2 sequence (whole entry): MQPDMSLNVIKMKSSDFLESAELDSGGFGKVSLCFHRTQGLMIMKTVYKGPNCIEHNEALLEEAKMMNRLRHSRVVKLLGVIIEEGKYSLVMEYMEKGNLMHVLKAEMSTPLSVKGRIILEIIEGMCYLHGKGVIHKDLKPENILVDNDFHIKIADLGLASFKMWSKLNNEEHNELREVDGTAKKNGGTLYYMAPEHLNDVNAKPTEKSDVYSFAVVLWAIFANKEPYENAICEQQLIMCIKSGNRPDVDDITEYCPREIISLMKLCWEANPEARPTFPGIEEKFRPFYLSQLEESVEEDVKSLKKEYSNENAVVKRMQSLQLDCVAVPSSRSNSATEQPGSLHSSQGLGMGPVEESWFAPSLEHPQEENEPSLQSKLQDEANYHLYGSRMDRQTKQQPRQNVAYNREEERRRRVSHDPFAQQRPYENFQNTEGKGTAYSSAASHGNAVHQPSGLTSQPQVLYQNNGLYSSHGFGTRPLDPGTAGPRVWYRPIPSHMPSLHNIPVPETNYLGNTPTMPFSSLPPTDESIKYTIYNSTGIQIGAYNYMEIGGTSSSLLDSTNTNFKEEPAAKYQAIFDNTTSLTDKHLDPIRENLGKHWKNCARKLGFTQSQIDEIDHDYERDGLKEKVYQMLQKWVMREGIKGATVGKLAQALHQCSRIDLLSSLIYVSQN
The experiment is described as follows: Inhibition of RIPK1 (unknown origin) assessed as residual activity at 1000 nM by KINOMEscan analysis relative to control.

Experiment [13] addresses Serine/threonine-protein kinase SIK1 (Homo sapiens) (UniProt P57059). The experiment is described as follows: Inhibition of SIK (unknown origin) assessed as residual activity at 1000 nM by KINOMEscan analysis relative to control.
Experiment [14] deals with SRSF protein kinase 2 (Homo sapiens) (UniProt P78362). The experiment is described as follows: Inhibition of SRPK2 (unknown origin) assessed as residual activity at 1000 nM by KINOMEscan analysis relative to control.
In experiment [15] the target is T3, TGF-beta receptor type-1 (Homo sapiens) (UniProt P36897).
T3 sequence (whole entry): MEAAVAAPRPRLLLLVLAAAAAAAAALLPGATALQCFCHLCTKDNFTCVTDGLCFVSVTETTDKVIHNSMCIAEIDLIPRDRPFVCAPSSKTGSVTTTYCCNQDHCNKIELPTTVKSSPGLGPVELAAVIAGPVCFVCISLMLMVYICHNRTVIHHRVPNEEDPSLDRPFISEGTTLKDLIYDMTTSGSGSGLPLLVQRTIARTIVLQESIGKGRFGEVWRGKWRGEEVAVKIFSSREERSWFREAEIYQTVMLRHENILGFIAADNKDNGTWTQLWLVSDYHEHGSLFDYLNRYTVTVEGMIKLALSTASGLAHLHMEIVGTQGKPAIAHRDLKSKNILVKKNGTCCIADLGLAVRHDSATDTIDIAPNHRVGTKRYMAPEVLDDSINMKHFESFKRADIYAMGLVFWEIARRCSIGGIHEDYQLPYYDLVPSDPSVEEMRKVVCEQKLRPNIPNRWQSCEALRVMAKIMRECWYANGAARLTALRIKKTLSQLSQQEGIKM
The experiment is described as follows: Inhibition of TGFBR1 (unknown origin) assessed as residual activity at 1000 nM by KINOMEscan analysis relative to control.

The next experiment has as its system NCI-H358. The experiment is described as follows: Antiproliferative activity against human NCI-H358 cells assessed as inhibition of cell viability incubated for 72 hrs by Cell Titer Glo assay. It counts as functional, cell-based. The following applies: NCI-H358, 72 h. The essentials: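 NCI-H358 cells (KRAS G12C mutant) were sourced from ATCC.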
Background: Cellular ATP, detected with luciferase, serves as a proxy for viable cell number.

Sequence of SRSF protein kinase 2 (Homo sapiens) (P78362 whole entry, looked up): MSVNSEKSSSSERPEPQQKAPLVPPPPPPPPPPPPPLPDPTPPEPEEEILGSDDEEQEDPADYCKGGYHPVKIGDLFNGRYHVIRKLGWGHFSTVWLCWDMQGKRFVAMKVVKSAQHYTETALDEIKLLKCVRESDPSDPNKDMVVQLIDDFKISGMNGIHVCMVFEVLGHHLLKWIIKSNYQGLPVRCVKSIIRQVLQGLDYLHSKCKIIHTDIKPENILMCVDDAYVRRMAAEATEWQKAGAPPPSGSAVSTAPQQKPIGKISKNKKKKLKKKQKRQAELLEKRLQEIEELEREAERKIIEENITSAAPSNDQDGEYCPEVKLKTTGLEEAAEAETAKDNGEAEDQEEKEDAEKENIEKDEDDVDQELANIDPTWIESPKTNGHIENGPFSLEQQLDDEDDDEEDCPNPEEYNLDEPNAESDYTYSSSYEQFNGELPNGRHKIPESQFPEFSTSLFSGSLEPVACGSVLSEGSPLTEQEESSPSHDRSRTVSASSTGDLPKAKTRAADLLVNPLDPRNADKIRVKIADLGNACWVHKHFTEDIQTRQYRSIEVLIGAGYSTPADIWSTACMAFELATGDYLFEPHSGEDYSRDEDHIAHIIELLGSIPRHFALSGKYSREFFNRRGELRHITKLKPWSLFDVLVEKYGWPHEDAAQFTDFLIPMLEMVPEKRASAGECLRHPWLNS
Sequence of Mitogen-activated protein kinase kinase kinase kinase 5 (Homo sapiens) (Q9Y4K4 whole entry, looked up): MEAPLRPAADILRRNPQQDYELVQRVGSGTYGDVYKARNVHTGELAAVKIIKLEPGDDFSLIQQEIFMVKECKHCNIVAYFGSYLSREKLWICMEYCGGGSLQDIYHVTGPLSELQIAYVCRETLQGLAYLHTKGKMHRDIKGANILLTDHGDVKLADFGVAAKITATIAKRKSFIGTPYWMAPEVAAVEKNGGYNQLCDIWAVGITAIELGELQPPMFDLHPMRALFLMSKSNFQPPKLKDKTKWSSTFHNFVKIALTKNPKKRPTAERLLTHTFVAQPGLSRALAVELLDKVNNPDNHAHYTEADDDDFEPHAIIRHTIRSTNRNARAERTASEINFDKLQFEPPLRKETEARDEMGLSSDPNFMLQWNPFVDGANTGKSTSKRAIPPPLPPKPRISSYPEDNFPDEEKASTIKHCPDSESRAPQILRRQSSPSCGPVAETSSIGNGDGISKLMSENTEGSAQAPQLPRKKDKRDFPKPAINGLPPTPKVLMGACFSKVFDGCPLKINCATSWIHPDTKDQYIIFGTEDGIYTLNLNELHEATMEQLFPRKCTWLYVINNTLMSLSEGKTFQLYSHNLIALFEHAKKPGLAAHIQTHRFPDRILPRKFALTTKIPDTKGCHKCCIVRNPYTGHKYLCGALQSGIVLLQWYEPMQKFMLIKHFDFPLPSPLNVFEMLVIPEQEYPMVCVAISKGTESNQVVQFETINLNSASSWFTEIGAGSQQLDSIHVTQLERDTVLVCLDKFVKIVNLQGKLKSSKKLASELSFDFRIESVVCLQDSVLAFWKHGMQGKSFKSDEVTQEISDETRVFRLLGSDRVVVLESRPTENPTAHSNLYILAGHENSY
Sequence of Mitogen-activated protein kinase 11 (Homo sapiens) (Q15759 whole entry): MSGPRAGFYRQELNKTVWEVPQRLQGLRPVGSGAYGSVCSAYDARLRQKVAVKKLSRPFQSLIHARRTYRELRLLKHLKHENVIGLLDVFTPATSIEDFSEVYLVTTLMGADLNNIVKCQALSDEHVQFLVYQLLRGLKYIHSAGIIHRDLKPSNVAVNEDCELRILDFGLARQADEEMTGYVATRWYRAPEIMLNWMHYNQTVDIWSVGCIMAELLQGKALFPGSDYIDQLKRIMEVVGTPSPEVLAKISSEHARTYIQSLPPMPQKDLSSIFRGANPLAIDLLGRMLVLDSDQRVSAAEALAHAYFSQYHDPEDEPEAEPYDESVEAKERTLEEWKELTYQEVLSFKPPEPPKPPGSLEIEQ
Sequence of RAC-gamma serine/threonine-protein kinase (Homo sapiens) (Q9Y243 whole entry): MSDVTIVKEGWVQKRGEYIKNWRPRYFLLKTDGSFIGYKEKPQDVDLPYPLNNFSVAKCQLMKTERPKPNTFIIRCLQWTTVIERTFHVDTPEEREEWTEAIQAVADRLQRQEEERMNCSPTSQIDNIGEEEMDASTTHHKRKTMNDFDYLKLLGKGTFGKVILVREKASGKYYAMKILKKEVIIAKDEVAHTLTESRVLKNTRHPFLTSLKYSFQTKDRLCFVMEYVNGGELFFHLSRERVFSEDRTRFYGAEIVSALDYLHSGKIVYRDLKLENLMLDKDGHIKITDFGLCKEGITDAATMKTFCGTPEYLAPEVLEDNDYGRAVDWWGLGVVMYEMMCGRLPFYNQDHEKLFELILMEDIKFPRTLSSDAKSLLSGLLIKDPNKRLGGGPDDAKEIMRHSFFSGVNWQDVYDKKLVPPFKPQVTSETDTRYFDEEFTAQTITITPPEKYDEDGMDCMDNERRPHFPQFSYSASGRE
Sequence of Calcium/calmodulin-dependent protein kinase type II subunit alpha (Homo sapiens) (Q9UQM7 whole entry): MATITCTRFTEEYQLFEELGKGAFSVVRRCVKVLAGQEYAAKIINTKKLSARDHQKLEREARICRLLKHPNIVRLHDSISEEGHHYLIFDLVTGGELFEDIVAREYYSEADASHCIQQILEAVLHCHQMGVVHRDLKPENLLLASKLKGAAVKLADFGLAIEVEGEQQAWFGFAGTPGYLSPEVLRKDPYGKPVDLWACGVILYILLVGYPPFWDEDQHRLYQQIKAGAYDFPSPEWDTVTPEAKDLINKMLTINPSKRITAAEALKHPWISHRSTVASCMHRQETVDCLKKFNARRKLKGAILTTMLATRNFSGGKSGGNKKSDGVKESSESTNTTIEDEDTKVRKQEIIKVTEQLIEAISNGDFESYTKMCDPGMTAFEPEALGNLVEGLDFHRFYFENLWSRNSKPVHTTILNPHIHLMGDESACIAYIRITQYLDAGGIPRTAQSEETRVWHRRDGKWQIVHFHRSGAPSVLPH
Sequence of Serine/threonine-protein kinase SIK1 (Homo sapiens) (P57059 whole entry): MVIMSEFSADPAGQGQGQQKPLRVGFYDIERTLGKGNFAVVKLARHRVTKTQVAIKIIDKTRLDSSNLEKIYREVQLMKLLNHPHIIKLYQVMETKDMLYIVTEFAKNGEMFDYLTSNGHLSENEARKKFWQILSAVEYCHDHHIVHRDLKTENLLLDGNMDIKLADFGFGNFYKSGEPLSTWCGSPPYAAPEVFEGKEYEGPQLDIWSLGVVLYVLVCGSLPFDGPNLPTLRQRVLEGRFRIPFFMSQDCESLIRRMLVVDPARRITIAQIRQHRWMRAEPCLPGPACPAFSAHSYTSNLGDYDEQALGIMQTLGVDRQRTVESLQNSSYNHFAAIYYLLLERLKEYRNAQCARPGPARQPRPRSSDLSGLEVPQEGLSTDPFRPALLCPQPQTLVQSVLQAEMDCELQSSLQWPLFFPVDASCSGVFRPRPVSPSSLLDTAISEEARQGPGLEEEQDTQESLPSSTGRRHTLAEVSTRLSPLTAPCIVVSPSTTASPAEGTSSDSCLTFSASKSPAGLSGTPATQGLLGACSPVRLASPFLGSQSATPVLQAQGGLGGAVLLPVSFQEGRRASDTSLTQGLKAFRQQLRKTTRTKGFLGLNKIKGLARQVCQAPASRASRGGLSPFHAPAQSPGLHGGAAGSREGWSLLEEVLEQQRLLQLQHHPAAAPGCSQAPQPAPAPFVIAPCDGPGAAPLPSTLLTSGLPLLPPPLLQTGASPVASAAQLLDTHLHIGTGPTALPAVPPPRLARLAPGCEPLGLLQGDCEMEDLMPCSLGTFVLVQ
Sequence of Mast/stem cell growth factor receptor Kit (Homo sapiens), P10721 [D816V] (P10721 whole entry D816V): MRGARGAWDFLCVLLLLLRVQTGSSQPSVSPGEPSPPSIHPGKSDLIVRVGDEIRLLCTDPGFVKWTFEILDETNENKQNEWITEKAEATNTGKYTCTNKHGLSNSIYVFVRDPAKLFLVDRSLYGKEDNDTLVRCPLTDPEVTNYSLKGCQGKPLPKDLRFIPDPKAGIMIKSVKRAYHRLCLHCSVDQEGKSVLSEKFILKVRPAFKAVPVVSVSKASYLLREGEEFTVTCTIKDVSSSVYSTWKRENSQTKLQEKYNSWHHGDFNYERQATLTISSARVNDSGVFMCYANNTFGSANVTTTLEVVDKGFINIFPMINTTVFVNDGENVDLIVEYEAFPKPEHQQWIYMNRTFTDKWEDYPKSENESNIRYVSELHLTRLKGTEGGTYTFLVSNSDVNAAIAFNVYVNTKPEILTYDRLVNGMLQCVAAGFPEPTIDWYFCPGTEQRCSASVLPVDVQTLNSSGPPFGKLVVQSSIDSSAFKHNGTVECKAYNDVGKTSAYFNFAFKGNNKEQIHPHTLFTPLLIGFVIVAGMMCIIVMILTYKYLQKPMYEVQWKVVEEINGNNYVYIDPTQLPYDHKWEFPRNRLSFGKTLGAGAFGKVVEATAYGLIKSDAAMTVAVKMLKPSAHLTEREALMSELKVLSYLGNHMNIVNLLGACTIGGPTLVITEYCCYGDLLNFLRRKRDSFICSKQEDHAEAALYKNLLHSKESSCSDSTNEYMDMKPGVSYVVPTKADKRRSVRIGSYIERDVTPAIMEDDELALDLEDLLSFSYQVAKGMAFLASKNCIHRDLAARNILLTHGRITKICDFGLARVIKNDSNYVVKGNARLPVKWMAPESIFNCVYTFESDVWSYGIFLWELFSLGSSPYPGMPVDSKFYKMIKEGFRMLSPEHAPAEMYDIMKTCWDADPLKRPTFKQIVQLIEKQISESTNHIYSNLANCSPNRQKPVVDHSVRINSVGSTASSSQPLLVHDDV

A word on the IC50: it is the concentration needed to halve the response being measured. As to `COc1cc2nc(C)nc(N[C@H](C)c3cccc(-c4cn[nH]c4)c3)c2cc1OC`, the Activity in experiment [1] was determined as 91%; in experiment [2], 84%; in [3], 94%; in [4] it was 86%; in experiment [5], 55%; in experiment [6], 96%. Also, the Activity in [7] came out at 62%; in [8] it was 92%; in experiment [9], 81%; in experiment [10], 97%; in experiment [11], 38%; in [12], 85%. For the same compound, the results for the Activity in experiment [13], in experiment [14] and in experiment [15] were 65%, 94% and 100%, respectively. The IC50 with NCI-H358 came out at 13.6 µM.
Regarding `COc1cc2ncnc(N[C@H](C)c3cccc4ccccc34)c2cc1OC`, the Activity in experiment [1] turned out to be 93%; in experiment [2], 100%; in [3], 95%; in [4], 1.1%; in experiment [5] it was 96%; in [6] it was 100%. Also, the Activity was 95% in experiment [7]; 75% in experiment [8]; 90% in [9]; 96% in [10]; 100% in [11]; 93% in experiment [12]. For the same compound, the Activity in [13] worked out at 98%; in experiment [14] it was 93%; in [15], 100%.
In the case of `CNCc1ccccc1-c1csc([C@@H](C)Nc2nc(C)nc3cc(OC)c(OC)cc23)c1` [BAY-293], the IC50 in the experiment with NCI-H358 is 3.48 µM.
